# Assay results taken from ChEMBL document CHEMBL4431379, “Diverging Novobiocin Anti-Cancer Activity from Neuroprotective Activity through Modification of the Amide Tail” (ACS Med Chem Lett, 2016).
# The source made the active and inactive calls. The rule behind the calls is not given here.
# Tests used:
# SK-BR-3 = assay: Antiproliferative activity against human SK-BR-3 cells; assay type: functional, cell-based
# In short: (§1)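 Antiproliferative assay in SkBr3 (Her2-overexpressing breast) and PC3-MM2 (androgen-independent prostate) cancer cells. IC50 in μM given as mean ± standard deviation of at least two separate experiments, each run in triplicate.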
# [1] = biological target: T1, Heat shock protein HSP90 (Homo sapiens) (UniProt P07900+P08238); assay: Induction of HSP90-mediated HSF1 expression in human PC3MM2 cells at 10 uM after 24 hrs by Western blot analysis; assay type: cell-based
# In short: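 PC3-MM2 cells exposed to 10 μM of each compound for 24 h. HSF1 measured by Western blot relative to β-actin.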
# [2] = biological target: T1, Heat shock protein HSP90 (Homo sapiens); assay: Effect on Hsp90 in human PC3MM2 cells assessed as stimulation of firefly luciferase rematuration at 0.02 to 20 uM incubated for 1 hr by luciferase reporter gene assay; assay type: cell-based
# In short: (§2)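 Hsp90-dependent refolding of thermally denatured firefly luciferase in PC3-MM2 cells. Compounds tested from 0.02 to 20 μM.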
# [3] = biological target: T1, Heat shock protein HSP90 (Homo sapiens); assay: Inhibition of Hsp90 in human PC3MM2 cells assessed as suppression of firefly luciferase rematuration at 0.02 to 20 uM incubated for 1 hr by luciferase reporter gene assay; assay type: cell-based; in short: as §2
# [4] = Antiproliferative activity against human PC3MM2 cells; assay type: functional, cell-based; in short: as §1
# Rattus norvegicus = species: Rattus norvegicus; assay: Neuroprotective activity in rat 50B11 cells assessed as maximal respiratory capacity at 5 uM after 24 hrs in presence of oligomycin/FCCP/rotenon/antimycin by extracellular flux analysis
# Homo sapiens [5] = species: Homo sapiens; assay: Inhibition of Hsp90alpha/Aha1 interaction in human PC3MM2 cells assessed as remaining Hsp90alpha/Aha complex levels at 100 uM after 24 hrs by Western blot analysis (reference value: 98 to 100 %); assay type: cell-based
# [6] = biological target: T1, Heat shock protein HSP90 (Homo sapiens); assay: Inhibition of Hsp90 in human PC3MM2 cells assessed as downregulation of Raf1 at 100 uM after 24 hrs by Western blot analysis; assay type: cell-based
# [7] = biological target: T1, Heat shock protein HSP90 (Homo sapiens); assay: Inhibition of Hsp90 in human PC3MM2 cells assessed as downregulation of Her2 at 100 uM after 24 hrs by Western blot analysis; assay type: cell-based
# [8] = biological target: T1, Heat shock protein HSP90 (Homo sapiens); assay: Inhibition of Hsp90 in human PC3MM2 cells assessed as downregulation of Akt at 100 uM after 24 hrs by Western blot analysis; assay type: cell-based
# [9] = biological target: T1, Heat shock protein HSP90 (Homo sapiens); assay: Inhibition of Hsp90 in human PC3MM2 cells assessed as downregulation of Akt at 0.5 to 3 times IC50 after 24 hrs by Western blot analysis; assay type: cell-based
# In short: (§3)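 PC3-MM2 cells treated 24 h at a high (3 × IC50) and a low (0.5 × IC50) concentration. Hsp90 client protein levels measured by Western blot with actin as loading control.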
# [10] = biological target: T1, Heat shock protein HSP90 (Homo sapiens); assay: Inhibition of Hsp90 in human PC3MM2 cells assessed as downregulation of Her2 at 0.5 to 3 times IC50 after 24 hrs by Western blot analysis; assay type: cell-based; in short: as §3
# [11] = biological target: T1, Heat shock protein HSP90 (Homo sapiens); assay: Induction of Hsp90 in human PC3MM2 cells at 0.5 to 3 times IC50 after 24 hrs by Western blot analysis; assay type: cell-based; in short: as §3
# [12] = biological target: T1, Heat shock protein HSP90 (Homo sapiens); assay: Inhibition of Hsp90 in human PC3MM2 cells assessed as downregulation of Raf1 at 0.5 to 3 times IC50 after 24 hrs by Western blot analysis; assay type: cell-based; in short: as §3
# Homo sapiens [13] = species: Homo sapiens; assay: Inhibition of Hsp90alpha/Aha1 interaction in human PC3MM2 cells assessed as remaining Hsp90alpha/Aha complex levels at 35 uM after 24 hrs by Western blot analysis (reference value: 98 to 100 %); assay type: cell-based
# Homo sapiens [14] = species: Homo sapiens; assay: Inhibition of Hsp90alpha/Aha1 interaction in human PC3MM2 cells assessed as remaining Hsp90alpha/Aha complex levels at 50 uM after 24 hrs by Western blot analysis (reference value: 98 to 100 %); assay type: cell-based
IC50 (SK-BR-3) [µM],fold change (FC) [1],Activity [2],inhibition [3],inhibition [6],inhibition [7],inhibition [8],Akt downregulation (active/not active) [9],Her2 downregulation (active/inactive call) [10],Activity [11],Raf1 downregulation (active/not active) [12],SMILES,IC50 [4] [µM],Activity (Rattus norvegicus),remaining Hsp90alpha/Aha1 complex level (Homo sapiens [5]) [%],Activity (Homo sapiens [13]) [%],Activity (Homo sapiens [14]) [%]
> 900,2 to 3.7,Active,inactive,,,,,,,,CO[C@@H]1[C@@H](O)[C@@H](O)[C@H](Oc2ccc3cc(NC(C)=O)c(=O)oc3c2C)OC1(C)C,> 500,Active,68 to 70,,
643,1.2,Active,inactive,inactive,inactive,inactive,,,,,CCC(=O)Nc1cc2ccc(O[C@@H]3OC(C)(C)[C@H](OC)[C@@H](O)[C@H]3O)c(C)c2oc1=O,504,Active,86,,
313,1.1,Active,inactive,inactive,inactive,inactive,,,,,CCCC(=O)Nc1cc2ccc(O[C@@H]3OC(C)(C)[C@H](OC)[C@@H](O)[C@H]3O)c(C)c2oc1=O,466,Active,100,,
58.3,0.6,,Active,,,,Active,Active,inactive,Active,CCCCCCC(=O)Nc1cc2ccc(O[C@@H]3OC(C)(C)[C@H](OC)[C@@H](O)[C@H]3O)c(C)c2oc1=O,34.7,Active,,38,
517,3.7,,,inactive,inactive,inactive,,,,,CO[C@@H]1[C@@H](O)[C@@H](O)[C@H](Oc2ccc3cc(NC(=O)C4CC4)c(=O)oc3c2C)OC1(C)C,> 500,Active,68,,
46.8,1,,Active,,,,Active,Active,inactive,Active,CO[C@@H]1[C@@H](O)[C@@H](O)[C@H](Oc2ccc3cc(NC(=O)C4CCCCC4)c(=O)oc3c2C)OC1(C)C,54.6,Active,,,22
67,2,,Active,,,,Active,Active,inactive,Active,CO[C@@H]1[C@@H](O)[C@@H](O)[C@H](Oc2ccc3cc(NC(=O)C4CCCC4)c(=O)oc3c2C)OC1(C)C,144,Active,27,,
220,4,,,inactive,inactive,inactive,,,,,CO[C@@H]1[C@@H](O)[C@@H](O)[C@H](Oc2ccc3cc(NC(=O)C4CCC4)c(=O)oc3c2C)OC1(C)C,284,Active,54,,
84,0.6,,Active,,,,Active,Active,inactive,Active,CCCCCC(=O)Nc1cc2ccc(O[C@@H]3OC(C)(C)[C@H](OC)[C@@H](O)[C@H]3O)c(C)c2oc1=O,53.7,Active,,,46
118,1.5,Active,inactive,inactive,inactive,inactive,,,,,CCCCC(=O)Nc1cc2ccc(O[C@@H]3OC(C)(C)[C@H](OC)[C@@H](O)[C@H]3O)c(C)c2oc1=O,317,Active,72,,
